In ChEMBL document CHEMBL1158061, “Alkaloids from Gelsemium elegans” (J Nat Prod, 2006):

How the values were obtained:
Type in all cases: functional, cell-based
P388 = assay: Cytotoxicity against mouse P388 cells by MTT method
Procedure, shortened: (§1)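 MTT assay on P388 (murine leukemia) and HL-60 (human leukemia) cells, run by standard protocol with pseudolaric acid B as positive control. Values are reported as IC50 in molar units.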

HL-60 = assay: Cytotoxicity against human HL-60 cells by MTT method; procedure, shortened: as §1
A549 = assay: Cytotoxicity against human A549 cells by SRB method
Procedure, shortened: (§2)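 SRB assay on A-549 (human lung adenocarcinoma) and BEL-7402 (human hepatocellular carcinoma) cells, run by standard protocol with pseudolaric acid B as positive control. Values are reported as IC50 in molar units.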

Bel-7402 = assay: Cytotoxicity against human Bel-7402 cells by SRB method; procedure, shortened: as §2

Row | Compound | IC50 (P388) | IC50 (HL-60) | IC50 (A549) | IC50 (Bel-7402)
1 | CON1C(=O)[C@@]2(C[C@@H]3N=C([C@@H](C)C[C@H]4C(=O)OC[C@H]5[C@@H]4[C@@H](O)C[C@@H]5C)[C@@H]4[C@@H](O)[C@H]2OC[C@@H]43)c2ccccc21 | > 10 µM | > 10 µM | > 10 µM | > 10 µM
2 | CON1C(=O)[C@@]2(C[C@@H]3N=C([C@H](C)C[C@@H]4C(=O)O[C@H]5C[C@H](C)[C@@H](CO)[C@H]54)[C@@H]4[C@@H](O)[C@H]2OC[C@@H]43)c2ccccc21 | > 10 µM | > 10 µM | > 10 µM | > 10 µM
3 | CCN(CC)C[C@@H]1C(=O)O[C@H]2C[C@H](C)[C@@H](CO)[C@H]21 [GELSEBAMINE] | – | – | 0.634 µM | –
4 | C=C[C@@]12CN(C)C3C1[C@@]1(C(=O)N(C[C@@H]4C(=O)O[C@H]5C[C@H](C)[C@@H](CO)[C@H]54)c4ccccc41)[C@H]1C[C@@H]2[C@@H]3CO1 [GELSEBANINE] | > 10 µM | > 10 µM | > 10 µM | > 10 µM
